# Active and inactive are the calls of the source. No cut-off for these calls is given here.
# How the values were obtained:
# [1] = biological target: Melanin-concentrating hormone receptor 1 (Mus musculus) (UniProt Q8JZL2); assay: Ex vivo displacement of [125I]S36057 binding from mouse brain MCHR1 at 30 mg/kg, po after 6 hrs; format: functional, organism-based; design: dose 30 mg/kg
# [2] = biological target: Melanin-concentrating hormone receptor 1 (Mus musculus) (UniProt Q8JZL2); assay: Ex vivo displacement of [125I]S36057 binding from mouse brain MCHR1 at 30 mg/kg, po after 24 hrs; format: functional, organism-based; design: dose 30 mg/kg
# hERG (KCNH2) [3] = biological target: T1, hERG (KCNH2) (Homo sapiens, UniProt Q12809); assay: (§1) Inhibition of hERG expressed in CHO cells at 5 ug/mL by rubidium efflux assay; format: toxicity, cell-based; conditions: CHO cells that express hERG
# Method in brief: (§2)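 hERG-CHO cells plated 24 h, then loaded 3 h in HEPES-buffered saline with 5.4 mM RbCl. Compound added and equilibrated 30 min at 37 °C. Cells washed three times in Rb-free saline (5.4 mM KCl), then depolarized 5 min with 45.4 mM KCl.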
# [4] = biological target: Melanin-concentrating hormone receptor 1 (Homo sapiens, UniProt Q99705); assay: Displacement of [125I]MCH from MCHR1 expressed in CHO cells; format: cell-based
# Method in brief: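 Human MCH R1, CHO cell membranes (0.1 mg/mL) on SPA beads (1 mg/mL). Buffer: 25 mM HEPES, 10 mM MgCl2, 5 mM MnCl2, 0.1% BSA, pH 7.4. Incubation 2–4 h at room temperature, scintillation count. Ki by non-linear regression; mean ± range of two determinations, each in quadruplicate.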
# [5] = biological target: Voltage-gated inwardly rectifying potassium channel KCNH2 (Homo sapiens, UniProt Q12809); assay: as §1; format: toxicity, cell-based; conditions: cho; method in brief: as §2
# hERG (KCNH2) [6] = biological target: T1, hERG (KCNH2); assay: Inhibition of hERG expressed in CHO cells at […] by rubidium efflux assay; format: toxicity, cell-based; conditions: CHO cells that express hERG
# Sequence of Melanin-concentrating hormone receptor 1 (Q99705 whole entry): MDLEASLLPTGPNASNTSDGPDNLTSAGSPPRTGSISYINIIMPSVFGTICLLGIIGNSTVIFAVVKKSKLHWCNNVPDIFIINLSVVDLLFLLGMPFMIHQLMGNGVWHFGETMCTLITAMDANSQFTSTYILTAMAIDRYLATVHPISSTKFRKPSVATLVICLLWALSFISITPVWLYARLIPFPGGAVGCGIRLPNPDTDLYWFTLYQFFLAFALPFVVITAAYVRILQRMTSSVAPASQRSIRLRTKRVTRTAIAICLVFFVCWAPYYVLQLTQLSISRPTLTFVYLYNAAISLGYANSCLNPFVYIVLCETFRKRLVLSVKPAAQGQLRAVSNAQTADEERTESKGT
# Sequence of Melanin-concentrating hormone receptor 1 (Mus musculus) (Q8JZL2 whole entry): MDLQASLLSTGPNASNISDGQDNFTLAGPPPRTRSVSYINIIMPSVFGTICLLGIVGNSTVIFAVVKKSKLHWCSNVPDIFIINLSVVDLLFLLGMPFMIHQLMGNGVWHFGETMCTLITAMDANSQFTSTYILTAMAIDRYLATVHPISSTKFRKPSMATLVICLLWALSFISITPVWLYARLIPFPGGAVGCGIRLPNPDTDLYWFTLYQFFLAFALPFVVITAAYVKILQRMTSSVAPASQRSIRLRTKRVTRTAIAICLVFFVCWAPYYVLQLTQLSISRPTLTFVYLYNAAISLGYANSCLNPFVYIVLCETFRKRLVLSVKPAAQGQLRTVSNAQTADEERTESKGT
# T1 sequence (Q12809 whole entry): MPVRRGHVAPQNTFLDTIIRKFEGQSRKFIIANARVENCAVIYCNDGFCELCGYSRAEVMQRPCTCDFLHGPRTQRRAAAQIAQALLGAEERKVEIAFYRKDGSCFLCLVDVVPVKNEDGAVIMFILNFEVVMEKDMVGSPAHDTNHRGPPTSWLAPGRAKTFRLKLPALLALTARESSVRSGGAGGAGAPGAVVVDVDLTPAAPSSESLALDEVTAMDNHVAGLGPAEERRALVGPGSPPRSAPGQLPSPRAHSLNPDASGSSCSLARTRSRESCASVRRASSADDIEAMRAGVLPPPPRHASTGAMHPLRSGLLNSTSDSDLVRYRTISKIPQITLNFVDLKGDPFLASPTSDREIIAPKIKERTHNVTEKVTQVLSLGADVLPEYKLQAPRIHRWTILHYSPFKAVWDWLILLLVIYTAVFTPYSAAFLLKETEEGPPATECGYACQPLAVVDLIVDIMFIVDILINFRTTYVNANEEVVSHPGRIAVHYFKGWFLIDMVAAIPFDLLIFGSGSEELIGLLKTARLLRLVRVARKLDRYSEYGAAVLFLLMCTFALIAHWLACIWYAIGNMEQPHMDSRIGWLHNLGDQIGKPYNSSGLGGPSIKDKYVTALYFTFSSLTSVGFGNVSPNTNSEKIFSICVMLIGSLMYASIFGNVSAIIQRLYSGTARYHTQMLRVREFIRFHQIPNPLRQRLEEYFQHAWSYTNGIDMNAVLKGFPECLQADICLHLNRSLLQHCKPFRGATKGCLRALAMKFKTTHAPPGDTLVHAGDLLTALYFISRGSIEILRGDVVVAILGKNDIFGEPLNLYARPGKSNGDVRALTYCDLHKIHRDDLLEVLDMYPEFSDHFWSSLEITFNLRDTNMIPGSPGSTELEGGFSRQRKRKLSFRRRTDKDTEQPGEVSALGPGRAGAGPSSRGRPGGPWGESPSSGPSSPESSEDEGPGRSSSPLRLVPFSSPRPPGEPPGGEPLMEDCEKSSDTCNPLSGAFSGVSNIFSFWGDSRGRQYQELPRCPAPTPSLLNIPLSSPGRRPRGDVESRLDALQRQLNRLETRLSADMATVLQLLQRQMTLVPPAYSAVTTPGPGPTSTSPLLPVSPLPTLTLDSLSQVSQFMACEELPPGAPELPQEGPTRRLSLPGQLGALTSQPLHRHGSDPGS
# Sequence of Voltage-gated inwardly rectifying potassium channel KCNH2 (Q12809 whole entry): as above
Compound,Activity [1],Activity [2],Ki [4],inhibition at 5 ug/mL (hERG (KCNH2) [3]),Activity [5],inhibition at […] (hERG (KCNH2) [6])
N#Cc1cccc([C@]23CC[C@@H](N(CCN4CC[C@@H](O)C4)C(=O)Nc4ccc(F)c(Cl)c4)CC2C3)c1 (some centres undefined),49%,inactive,–,80%,–,–
CC(C)N(CCN(C(=O)Nc1ccc(F)c(Cl)c1)[C@@H]1CC[C@]2(c3cccc(C#N)c3)CC2C1)[C@H](C)CO (some centres undefined),73%,25%,9.4 nM,–,Not Active,–
NCc1ccc(C2=CCC(N(CCN3CCCC3)C(=O)Nc3ccc(F)c(Cl)c3)CC2)s1 (centres undefined),77%,57%,8.2 nM,26%,–,–
N#Cc1cccc([C@]23CC[C@@H](N(CCN4CCC[C@H]4CO)C(=O)Nc4ccc(F)c(Cl)c4)CC2C3)c1 (some centres undefined),78%,inactive,–,75%,–,–
NCc1ncc(C2=CCC(N(CCN3CCCC3)C(=O)Nc3ccc(F)c(Cl)c3)CC2)s1 (centres undefined),88%,75%,13 nM,10%,–,–
CN(C)Cc1cccc([C@]23CC[C@@H](N(CC4CCN(S(C)(=O)=O)CC4)C(=O)Nc4ccc(F)c(Cl)c4)CC2C3)c1 (some centres undefined),26%,–,15 nM,8%,–,7%
CC1CC[C@@H](CO)N1CCN(C(=O)Nc1ccc(F)c(Cl)c1)[C@@H]1CC[C@]2(c3cccc(C#N)c3)CC2C1 (some centres undefined),31%,2%,11 nM,78%,–,–
CC(C)N(CCF)CCN(C(=O)Nc1ccc(F)c(Cl)c1)[C@@H]1CC[C@]2(c3cccc(C#N)c3)CC2C1 (some centres undefined),81%,66%,12 nM,50%,–,–
CC(C)N(CCO)CCN(C(=O)Nc1ccc(F)c(Cl)c1)[C@@H]1CC[C@]2(c3cccc(C#N)c3)CC2C1 (some centres undefined),73%,38%,8.7 nM,88%,–,–
NCc1cnc(C2=CCC(N(CCN3CCCC3)C(=O)Nc3ccc(F)c(Cl)c3)CC2)s1 (centres undefined),37%,–,17 nM,14%,–,–
CC(C)N(CCF)CCN(C(=O)Nc1cc(Cl)nc(Cl)c1)[C@@H]1CC[C@]2(c3cccc(C#N)c3)CC2C1 (some centres undefined),99%,97%,10 nM,50%,–,–
CNC(=O)N1CCC(CN(C(=O)Nc2ccc(F)c(C(F)(F)F)c2)[C@@H]2CC[C@]3(c4cccc(C#N)c4)CC3C2)CC1 (some centres undefined),–,–,181 nM,18%,–,14%
CC(C)N(CCN(C(=O)Nc1ccc(F)c(Cl)c1)[C@@H]1CC[C@]2(c3cccc(CO)c3)CC2C1)C(C)C (some centres undefined),–,–,48 nM,67%,–,43%
CC(C)N(CCN(C(=O)Nc1ccc(F)c(Cl)c1)[C@@H]1CC[C@]2(c3cccc(CNS(C)(=O)=O)c3)CC2C1)C(C)C (some centres undefined),–,–,18 nM,46%,–,17%
CC(=O)N1CCC(CN(C(=O)Nc2ccc(F)c(Cl)c2)[C@@H]2CC[C@]3(c4cccc(C#N)c4)CC3C2)CC1 (some centres undefined),–,–,312 nM,37%,–,32%
CS(=O)(=O)N1CCC(CN(C(=O)Nc2cc(Cl)nc(Cl)c2)[C@@H]2CC[C@]3(c4cccc(CN5CC[C@H](O)C5)c4)CC3C2)CC1 (some centres undefined),1%,–,8.9 nM,0%,–,-7%
CC(=O)c1ccc(C2=CCC(N(CCN3CCCC3)C(=O)Nc3ccc(F)c(Cl)c3)CC2)s1 (centres undefined),59%,3%,31 nM,43%,–,–
CS(=O)(=O)N1CCC[C@H]1CN(C(=O)Nc1ccc(F)c(Cl)c1)[C@@H]1CC[C@]2(c3cccc(C#N)c3)CC2C1 (some centres undefined),–,–,559 nM,13%,–,32%
CC(C)N(CCN(C(=O)Nc1cc(Cl)nc(Cl)c1)[C@@H]1CC[C@]2(c3cccc(C#N)c3)CC2C1)C(C)C (stereo in doubt; 13),99%,58%,–,–,–,–
CC(C)N(CCN(C(=O)Nc1ccc(F)c(Cl)c1)[C@@H]1CC[C@]2(c3cccc(C(N)=O)c3)CC2C1)C(C)C (some centres undefined),–,–,142 nM,44%,–,21%
CS(=O)(=O)N1CCC(CN(C(=O)Nc2ccc(F)c(Cl)c2)[C@@H]2CC[C@]3(c4cccc(CN)c4)CC3C2)CC1 (some centres undefined),0%,–,9.9 nM,14%,–,8%
O=C(Nc1ccc(F)c(Cl)c1)N(CCN1CCCC1)C1CC=C(c2cccnc2)CC1 (centres undefined),16%,–,30 nM,–,–,–
CCN(CC)Cc1cccc([C@]23CC[C@@H](N(CCN(C(C)C)C(C)C)C(=O)Nc4ccc(F)c(Cl)c4)CC2C3)c1 (some centres undefined),–,–,46 nM,30%,–,15%
CC(C)N(CCN(C(=O)Nc1ccc(F)c(Cl)c1)[C@@H]1CC[C@]2(c3cccc(CN4CCN(C)CC4)c3)CC2C1)C(C)C (some centres undefined),–,–,54 nM,13%,–,10%
CS(=O)(=O)N1CCCCC1CN(C(=O)Nc1ccc(F)c(Cl)c1)[C@@H]1CC[C@]2(c3cccc(C#N)c3)CC2C1 (some centres undefined),–,–,295 nM,3%,–,31%
CCS(=O)(=O)N1CCC(CN(C(=O)Nc2ccc(F)c(F)c2)[C@@H]2CC[C@]3(c4cccc(C#N)c4)CC3C2)CC1 (some centres undefined),–,–,21 nM,59%,–,25%
CC(=O)NCc1cccc([C@]23CC[C@@H](N(CCN(C(C)C)C(C)C)C(=O)Nc4ccc(F)c(Cl)c4)CC2C3)c1 (some centres undefined),–,–,31 nM,78%,–,62%
CC(C)N(CCN(C(=O)Nc1ccc(F)c(Cl)c1)[C@@H]1CC[C@]2(c3cccc(CN(C)C)c3)CC2C1)C(C)C (some centres undefined),–,–,13 nM,5%,–,-1%

# Second part, led by results:
Activity [1],Activity [2],Ki [4],Compound,inhibition at 5 ug/mL (hERG (KCNH2) [3]),Activity [5],inhibition at […] (hERG (KCNH2) [6])
99%,81%,1.6 nM,CC(C)N(CCN(C(=O)Nc1cc(Cl)nc(Cl)c1)[C@@H]1CC[C@]2(c3cccc(C#N)c3)CC2C1)[C@@H](C)CO (some centres undefined),60%,–,–
75%,35%,5.2 nM,CC(C)N(CCN(C(=O)Nc1ccc(F)c(Cl)c1)[C@@H]1CC[C@]2(c3cccc(C#N)c3)CC2C1)[C@@H](C)CO (some centres undefined),82%,–,–
84%,97%,4.2 nM,N#Cc1ccc(C2=CCC(N(CCN3CCCC3)C(=O)Nc3ccc(F)c(Cl)c3)CC2)s1 (centres undefined),74%,–,–
83%,inactive,5 nM,CC(C)N(CCN(C(=O)Nc1ccc(F)c(Cl)c1)[C@@H]1CC[C@]2(c3cccc(C#N)c3)CC2C1)C(C)C (some centres undefined),78%,–,44%
99%,inactive,1.6 nM,CC(C)N(CCO)CCN(C(=O)Nc1cc(Cl)nc(Cl)c1)[C@@H]1CC[C@]2(c3cccc(C#N)c3)CC2C1 (some centres undefined),–,Not Active,–
0%,–,2.4 nM,CS(=O)(=O)N1CCC(CN(C(=O)Nc2cc(Cl)nc(Cl)c2)[C@@H]2CC[C@]3(c4cccc(CN)c4)CC3C2)CC1 (some centres undefined),3%,–,-1%
0%,–,3.3 nM,CN(C)Cc1cccc([C@]23CC[C@@H](N(CC4CCN(S(C)(=O)=O)CC4)C(=O)Nc4cc(Cl)nc(Cl)c4)CC2C3)c1 (some centres undefined),7%,–,8%
93%,70%,1.9 nM,CC(C)NCCN(C(=O)Nc1cc(Cl)nc(Cl)c1)[C@@H]1CC[C@]2(c3cccc(C#N)c3)CC2C1 (some centres undefined),–,Not Active,–
–,–,2.3 nM,CC(C)N(CCN(C(=O)Nc1ccc(F)c(Cl)c1)[C@@H]1CC[C@]2(c3cccc(CN)c3)CC2C1)C(C)C (some centres undefined),32%,–,22%
–,–,7.2 nM,CS(=O)(=O)N1CCC(CN(C(=O)Nc2ccc(F)c(Cl)c2)[C@@H]2CC[C@]3(c4cccc(C#N)c4)CC3C2)CC1 (some centres undefined),24%,–,6%
82%,41%,1.2 nM,CC1CC[C@@H](CO)N1CCN(C(=O)Nc1cc(Cl)nc(Cl)c1)[C@@H]1CC[C@]2(c3cccc(C#N)c3)CC2C1 (some centres undefined),60%,–,–
62%,inactive,4.1 nM,CO/N=C/c1cccc([C@]23CC[C@@H](N(CCN(C(C)C)C(C)C)C(=O)Nc4ccc(F)c(Cl)c4)CC2C3)c1 (some centres undefined),76%,–,–
89%,32%,4.4 nM,N#Cc1cccc([C@]23CC[C@@H](N(CCNCCF)C(=O)Nc4cc(Cl)nc(Cl)c4)CC2C3)c1 (some centres undefined),84%,–,–
